PRMT1 FP inh – inhibitors of human PRMT1; inhibition, % at 2.79 µM; recombinant PRMT1, activity-based probe fluorescence polarization; hit rate 1.3% among 370,000; Q99873; AID 652257;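 active = inhibition above about 21% made by adding two undisclosed values, limit read from the data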
rCAG RNA binder – binds r(CAG) RNA repeats; hit rate 1.3% among 370,000; r(CAG) RNA repeat, TO-PRO-1 dye displacement fluorescence; inhibition, % at 3 µM;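 active = inhibition above the plate cutoff, the mean of all test compounds on that plate plus 3 SD, cut at about 35% in these data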;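 note: 0% = DMSO alone and 100% = 100 µM mitoxantrone as full dye displacement; higher means more dye released from RNA so lower well fluorescence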
ABHD4 inh – inhibitors of mouse ABHD4. Q8VD66. purified mABHD4, FP-Rh probe fluorescence polarization. inhibition, % at 8.92 µM. hit rate 0.54% among 370,000. AID 720543;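 active = inhibition exceeding the mean over every tested compound plus 3 SD, cut at about 30% in these data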;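 note: 0% = plate median of compound wells and 100% = S159A mutant with DMSO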
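Test system: mABHD4 protein | Buffer or medium: HEPES pH 7.0 buffer, 150 mM NaCl, 0.01% Pluronic F-127 | Probe or stimulus: FP-Rh fluorescent activity-based probe, added after compound pre-incubation | Timing: Pre-incubation 45 min, probe exposure 60 min, at 25 °C | Technique: Fluorescence polarization, excitation 525 nm, emission 598 nm, BODIPY TMR filters | Repeats: Single well per compound (singlicate)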
SIAE primary – inhibitors of human sialic acid acetylesterase SIAE | hit rate 0.69% among 370,000 | inhibition, % at 9.66 µM | SIAE FP-Rh probe binding, fluorescence polarization | Q9HAT2 | AID 1053197;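 active = inhibition above a cutoff: mean of compounds within the control limits plus 3 SD of those, cut at about 17% in these data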;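 note: 0% = plate median of compound wells and 100% = probe without SIAE protein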
Target sequence (Q9HAT2 whole entry, looked up): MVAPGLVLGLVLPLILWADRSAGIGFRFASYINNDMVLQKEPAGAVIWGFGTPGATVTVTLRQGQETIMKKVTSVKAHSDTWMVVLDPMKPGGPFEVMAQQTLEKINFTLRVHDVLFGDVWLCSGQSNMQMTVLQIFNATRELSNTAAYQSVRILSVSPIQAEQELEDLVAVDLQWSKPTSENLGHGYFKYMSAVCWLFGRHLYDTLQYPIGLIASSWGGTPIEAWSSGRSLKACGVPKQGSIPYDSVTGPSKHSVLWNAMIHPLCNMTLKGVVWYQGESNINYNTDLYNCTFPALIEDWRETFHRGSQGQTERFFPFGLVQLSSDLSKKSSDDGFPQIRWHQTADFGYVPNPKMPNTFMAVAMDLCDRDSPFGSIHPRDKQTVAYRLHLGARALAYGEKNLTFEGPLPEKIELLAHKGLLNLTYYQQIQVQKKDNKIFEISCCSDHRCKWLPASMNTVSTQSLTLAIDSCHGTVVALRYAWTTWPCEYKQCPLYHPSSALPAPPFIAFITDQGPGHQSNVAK
HTRA1 inh – HTRA1 (human) protease inhibition; recombinant HTRA1, FP-rhodamine activity-based probe, fluorescence polarization; inhibition, % at 5.96 µM; hit rate 0.5% among 340,000; Q92743; in the data active = inhibition above about 36%;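 note: 0% = enzyme with DMSO and 100% = wells lacking enzyme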
rCAG bind conf – r(CAG) RNA repeat binding, confirmation; shares compounds with rCAG RNA binder; TO-PRO-1 dye displacement fluorescence; inhibition, % at 3 µM; hit rate 70% among 4,300; AID 652065;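 active = inhibition above a per-plate cutoff, the mean inhibition of sample wells plus 3 SD, cut at about 35% in these data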;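 note: loss of TO-PRO-1 fluorescence as compound displaces dye from 1x1 AA loop RNA; 0% = DMSO only wells and 100% = 100 µM mitoxantrone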
DNA CAG counter – counter-screen for rCAG RNA binders: DNA CAG dye complex inhibitors. shares compounds with rCAG RNA binder. d(CAG) DNA oligo TO-PRO-1 dye displacement, fluorescence. inhibition, % at 3 µM. hit rate 94% among 4,300. AID 652068;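 active = inhibition above its plate's cutoff, the mean test-well inhibition plus 3 SD, cut at about 4.8% in these data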;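 note: 0% = DNA dye mix with DMSO and 100% = 100 µM mitoxantrone; hits displace the dye from DNA and so lower well fluorescence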
dCAG dye DR – DNA CAG dye complex inhibition, dose response counter-screen; shares compounds with rCAG RNA binder; DNA CAG/GTC duplex TO-PRO-1 dye displacement fluorescence; IC50, µM; hit rate 20% among 250; in the data active = IC50 below about 10 µM
* = called active by the depositor; i = inactive; x = not tested or not shown. Rows were chosen to be rich in hits. Some 3.3% of all compounds tested hit in one or more screens of this group.

SMILES	PRMT1 FP inh	rCAG RNA binder	ABHD4 inh	SIAE primary	HTRA1 inh	rCAG bind conf	DNA CAG counter	others
Cc1cccc(OCC(=O)Nc2cccc(C(=O)Nc3ccccc3C(=O)O)c2)c1	2.0	71.0*	-34.0	-12.8	-34.8	66.5*	28.8*
CC(=O)Nc1ccc(N/C=C/C(=O)c2ccco2)cc1	-1.5	2.6	3.6	7.8	3.4	x	x
CC1CCN(C(=O)C2CCCN(C(=O)c3ccc4c(c3)NC(=O)CS4)C2)CC1 (stereo unspecified)	-4.0	0.0	-5.1	-2.5	x	x	x
CC(=O)Nc1ccc(SC[C@H](Cc2ccccc2)N2CCN(CC(C)C)CCC2=O)cc1	19.3	-6.8	-0.7	-7.6	-7.6	x	x
CCOc1cc(Br)cc(/C=C2\SC(=Nc3ccccc3)NC2=O)c1O	24.1*	67.3*	-5.7	-1.0	-7.5	82.5*	47.3*
Cc1ccc([C@@H]2CC=C(C(=O)O)[C@H](c3ccc(Br)cc3)N2S(=O)(=O)c2ccccc2C)cc1	1.4	85.8*	3.2	-8.5	-55.3	81.4*	47.5*
CCOC(=O)c1c(-c2cccs2)csc1N	6.6	-0.3	2.9	-0.8	2.6	x	x
Cc1ccc(C(=O)N/N=C(/CC(=O)c2cccs2)C(F)(F)F)cc1	2.1	45.4*	-20.6	11.3	9.7	32.0	7.6*
Cc1cc(C(C#N)c2ccc(Cl)cc2)c(Cl)cc1NC(=O)c1cc(I)cc(I)c1O (stereo unspecified)	3.9	72.8*	5.3	5.9	-25.0	92.5*	78.5*
CCOC(=O)Cc1c(C)nc2c(-c3cccc(Br)c3)c[nH]n2c1=O	0.0	72.0*	-0.2	7.0	6.8	46.6*	15.4*
COc1cccc(NC(=O)Nc2nnc(Cc3ccccc3)s2)c1	-1.1	41.1*	-8.1	-3.4	-16.3	22.2	14.8*
Nc1c(C(=O)Nc2ccc(S(=O)(=O)N3CCCC3)cc2)sc2nc3cc4c(cc3cc12)CCC4	11.1	38.1*	-9.9	-0.2	-7.4	31.1	16.4*
O=C(CCN1C(=O)S/C(=C/c2ccc(F)cc2)C1=O)Nc1ccc(O)c(C(=O)O)c1	1.6	51.0*	2.9	5.1	3.7	36.0*	9.1*
CCOc1ccccc1N1CC(C(=O)Nc2ccc3c(c2)OCCO3)CC1=O (stereo unspecified)	-2.7	-1.6	-2.6	1.5	5.6	x	x
C/C=C/C=C/C(=O)N1C[C@H](C)N(C)C[C@H]1C	-1.1	0.6	-6.7	0.2	x	x	x
O=C(NCC(c1ccccc1)c1ccccc1)[C@H](Cc1c[nH]c2ccccc12)NC1(C(=O)NC2CCCCC2)CCC1	-1.5	x	-15.3	-6.9	x	x	x
CCOC(=O)CSc1nnc(-c2ccc(S(=O)(=O)N3CCOCC3)cc2)n1-c1ccccc1	1.3	-3.7	4.3	1.7	-2.0	x	x
CCOC(=O)C1=C(C)c2ccccc2OC1(CC)C(=O)OCC (stereo unspecified)	-1.4	0.8	6.9	-1.4	6.5	x	x
CCC(NC(=O)c1ccc2c(ccn2Cc2cccc(-c3ccccc3C(=O)O)c2)c1)c1ccccc1 (stereo unspecified)	11.6	49.1*	-51.3	-10.7	x	48.4*	17.8*
COc1ccc(Cl)cc1NC(=O)C(C)OC(=O)c1ccc(NS(=O)(=O)c2ccc3[nH]c(=O)[nH]c3c2)cc1 (stereo unspecified)	3.3	39.0*	-108.0	-96.3	-89.6	48.6*	16.5*
COc1ccc(O)c(C(=O)c2cc(SCC(=O)O)c3nc4sc5c(c4c(=O)n3c2)CCCC5)c1	3.9	41.8*	-22.4	-20.3	-21.5	89.2*	62.8*
COc1ccc(S(=O)(=O)Nc2ccc(O)c(Sc3ncn[nH]3)c2)cc1	5.6	0.9	7.2	1.8	2.4	x	x
CS(=O)(=O)c1ccc2c(c1)sc1nc(=O)c(/C=C3/C=CC(=O)C(O)=C3)c(N)n12	20.1	39.4*	14.6	2.6	19.9	48.2*	18.4*
C[C@H]1CN(c2ccc(N3CCN(C(=O)OC(C)(C)C)C[C@@H]3C)cc2C#N)CCN1Cc1ccccc1	-4.8	4.5	-1.5	0.7	x	x	x
Oc1ccc(CN2CCN(Cc3ccccc3)CC2)c2cccnc12	2.7	-0.2	8.5	4.5	27.9	x	x
SMILES	PRMT1 FP inh	rCAG RNA binder	ABHD4 inh	SIAE primary	HTRA1 inh	rCAG bind conf	DNA CAG counter	others
O=C(c1cc(C(=O)N2CCOCC2)c2nc3ccccc3n2c1)c1cc(Cl)cc(Cl)c1O	1.9	45.5*	9.6	3.4	5.7	44.3*	12.0*
CCOC(=O)c1cc2c(ccn2C)n1Cc1cc(C)ccc1C	0.1	0.7	-0.6	-1.9	2.1	x	x
CC(C)Cn1nc(NS(=O)(=O)c2cccc3nonc23)c2cc3ccccc3nc21	3.8	53.3*	14.4	10.2	7.6	38.5*	11.8*
O=C(O)[C@H](Cc1ccccc1)N1C(=O)c2c(Cl)c(Cl)c(Cl)c(Cl)c2C1=O	2.1	49.8*	-5.8	-1.8	-1.1	63.3*	27.8*
COc1cc(C(=O)Nc2c(C(=O)O)[nH]c3ccc(C)cc23)cc(OC)c1OC	14.2	53.8*	-1.3	2.0	2.4	26.8	5.3*
CC1(C)C2CCC1(CS(=O)(=O)NCc1ccc(Cl)cc1Cl)C(=O)C2 (stereo unspecified)	0.5	-4.7	-0.5	-7.6	-4.9	x	x
Cc1ccc(Nc2nnc(SCC(O)=C(C#N)c3nc4ccccc4[nH]3)s2)c(C)c1	3.4	57.5*	11.0	-1.6	11.9	44.8*	20.9*
CCCSc1nc(O)c(C(c2ccc(OC)c(O)c2)c2c(O)nc(SCCC)n(C)c2=O)c(=O)n1C	15.1	46.3*	10.3	8.2	4.2	40.2*	12.7*
CCOc1ccc(-n2c(SCC(=O)Nc3ccc(Oc4ccccc4)cc3)nnc2-c2ccncc2)cc1	2.8	12.8	-1.1	-3.9	x	x	x
Cc1ccc(-c2nc3c(Cl)cc(Cl)cc3c(=O)n2O)cc1	1.6	57.8*	7.1	-8.6	7.4	14.4	3.0
O=C(CSc1nc2ccccc2c(=O)n1-c1ccccc1F)Nc1ccc2c(c1)CCC2	-2.3	5.9	-25.8	-5.2	-34.0	x	x
Cc1[nH]n(-c2ccc(Br)cc2)c(=O)c1C=Nc1ccc(S(=O)(=O)Nc2nccs2)cc1	5.0	54.0*	10.2	2.9	-11.4	80.7*	46.9*
O=C(O)COc1ccc(NC(=O)c2ccc3c(c2)C(=O)N(Cc2ccccc2)C3=O)cc1	0.5	47.0*	-3.6	-5.7	-4.8	27.9	6.2*
CCCCN1C(=O)C(CC(=O)NCC2CCCCC2)CC(C(=O)N(CC)CC)=C1C (stereo unspecified)	2.1	-2.9	0.5	1.2	0.8	x	x

Source: PubChem BioAssay
